ChEMBL document CHEMBL4373651, “Indole compounds with N-ethyl morpholine moieties as CB2 receptor agonists for anti-inflammatory management of pain: synthesis and biological evaluation” (Medchemcomm, 2019)

Assays:
[1] = target: Cannabinoid receptor 1 (Homo sapiens, UniProt P21554); experiment: Agonist activity at human CB1 receptor expressed in CHO cells coexpressing Galpha16 assessed as reduction in forsklin-induced cAMP production incubated for 30 mins by cAMP Hunter assay based […] analysis; format: cell-based
Summary of the method: (§1)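 CHO cells expressing human CB1 or CB2 with Gα16, seeded overnight at 37 °C. Test compounds in stimulation buffer with 1 mM IBMX, 0.25% BSA and forskolin, 30 min at 37 °C. Cells lysed, cAMP read by enzyme fragment complementation chemiluminescence kit. Triplicate per dilution. Efficacy relative to CP-55940 reference run twice per plate. EC50 from means.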

[2] = target: Cannabinoid receptor 2 (Homo sapiens, UniProt P34972); experiment: Agonist activity at human CB2 receptor expressed in CHO cells coexpressing Galpha16 assessed as reduction in forsklin-induced cAMP production incubated for 30 mins by cAMP Hunter assay based […] analysis; format: functional, cell-based; summary of the method: as §1
[3] = Selectivity ratio of EC50 for human CB1 receptor expressed in CHO cells coexpressing Galpha16 to EC50 for human CB2 receptor expressed in CHO cells coexpressing Galpha16
Summary of the method: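 Ratio of EC50 values from the CB1 and CB2 cAMP assays in CHO-Gα16 cells: 30 min compound exposure at 37 °C with 1 mM IBMX and forskolin, chemiluminescent cAMP read-out, triplicates.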

Sequence of Cannabinoid receptor 1 (P21554 whole entry, the tested form may be a part): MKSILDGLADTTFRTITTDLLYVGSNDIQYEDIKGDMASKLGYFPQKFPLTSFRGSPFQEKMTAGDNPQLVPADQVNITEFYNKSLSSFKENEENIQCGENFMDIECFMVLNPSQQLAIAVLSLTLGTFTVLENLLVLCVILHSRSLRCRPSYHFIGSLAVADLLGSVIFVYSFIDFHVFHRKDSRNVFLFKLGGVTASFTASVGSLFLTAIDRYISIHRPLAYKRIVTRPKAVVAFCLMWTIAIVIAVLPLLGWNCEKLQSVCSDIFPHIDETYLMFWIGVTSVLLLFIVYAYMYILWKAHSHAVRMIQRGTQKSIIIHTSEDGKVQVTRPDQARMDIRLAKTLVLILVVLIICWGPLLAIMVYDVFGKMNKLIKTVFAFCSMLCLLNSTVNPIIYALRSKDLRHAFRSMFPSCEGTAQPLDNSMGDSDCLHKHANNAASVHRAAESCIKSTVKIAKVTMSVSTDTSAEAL
Sequence of Cannabinoid receptor 2 (P34972 whole entry): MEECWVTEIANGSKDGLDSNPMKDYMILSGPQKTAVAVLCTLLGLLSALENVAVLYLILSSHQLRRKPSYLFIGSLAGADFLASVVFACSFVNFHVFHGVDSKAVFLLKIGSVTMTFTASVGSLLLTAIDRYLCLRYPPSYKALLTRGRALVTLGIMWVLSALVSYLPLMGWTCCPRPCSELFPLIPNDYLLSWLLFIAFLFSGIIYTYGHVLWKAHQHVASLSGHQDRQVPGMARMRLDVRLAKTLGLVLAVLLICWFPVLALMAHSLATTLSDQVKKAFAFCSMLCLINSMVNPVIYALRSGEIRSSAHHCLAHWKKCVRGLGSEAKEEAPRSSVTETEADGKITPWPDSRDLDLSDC

Row | SMILES | EC50 ([1]; cho) | EC50 ([2]; read-out: EC50) [µM] | EC50 ([1]; read-out: EC50) [µM] | Ratio EC50 [3] | EC50 ([2]; cho)
1 | Cc1c(CCN2CCOCC2)c2cc(Br)ccc2n1CC(=O)NCC1CC1 | Not Active | 5.4 | – | – | –
2 | COc1ccc2c(c1)c(CCN1CCOCC1)c(C)n2CC(=O)N1CCCC1 | Not Active | > 100 | – | – | –
3 | Cc1c(CCN2CCOCC2)c2cc(Cl)ccc2n1C(=O)c1cccc(Cl)c1Cl | – | 0.117 | 79.8 | >1000 | –
4 | Cc1c(CC(=O)NCC2CC2)c2cc(F)ccc2n1CCN1CCOCC1 | Not Active | 3.1 | – | – | –
5 | Cc1c(CC(=O)NCc2ccc3c(c2)OCO3)c2cc(Cl)ccc2n1CCN1CCOCC1 | Not Active | – | – | – | Not Active
6 | Cc1c(CCN2CCOCC2)c2cc(Br)ccc2n1C(=O)c1cccc(Cl)c1Cl | – | 0.0523 | > 100 | >1000 | –
7 | COc1ccc2c(c1)c(CC(=O)NCc1ccc3c(c1)OCO3)c(C)n2CCN1CCOCC1 | Not Active | – | – | – | Not Active
8 | Cc1c(CCN2CCOCC2)c2cc(Cl)ccc2n1C(=O)N1CCCC1 | Not Active | – | – | – | Not Active
9 | Cc1c(CC(=O)NC2CC2)c2cc(F)ccc2n1CCN1CCOCC1 | Not Active | 4.1 | – | – | –
10 | Cc1c(CCN2CCOCC2)c2cc(F)ccc2n1CC(=O)N1CCCCC1 | Not Active | – | – | – | Not Active
11 | Cc1c(CCN2CCOCC2)c2cc(Br)ccc2n1CC(=O)NC1CC1 | Not Active | 8.2 | – | – | –
12 | Cc1c(CC(=O)N2CCCC2)c2cc(Cl)ccc2n1CCN1CCOCC1 | Not Active | – | – | – | Not Active
13 | Cc1c(CCN2CCOCC2)c2cc(Br)ccc2n1CC(=O)NC1CCCC1 | Not Active | 20.2 | – | – | –
14 | Cc1c(CCN2CCOCC2)c2cc(Br)ccc2n1CC(=O)N1CCCC1 | Not Active | – | – | – | Not Active
15 | COc1ccc2c(c1)c(CC(=O)NCC1CC1)c(C)n2CCN1CCOCC1 | Not Active | – | – | – | Not Active
16 | COc1ccc2c(c1)c(CCN1CCOCC1)c(C)n2CC(=O)NCC1CC1 | Not Active | > 100 | – | – | –
17 | COc1ccc2c(c1)c(CC(=O)NC1CC1)c(C)n2CCN1CCOCC1 | Not Active | – | – | – | Not Active
18 | Cc1c(CCN2CCOCC2)c2cc(Cl)ccc2n1CC(=O)NC1CCCC1 | Not Active | 16.1 | – | – | –
19 | Cc1c(CCN2CCOCC2)c2cc(Cl)ccc2n1CC(=O)N1CCCC1 | Not Active | – | – | – | Not Active
20 | COc1ccc2c(c1)c(CCN1CCOCC1)c(C)n2CC(=O)NC1CC1 | Not Active | – | – | – | Not Active
21 | Cc1c(CCN2CCOCC2)c2cc(F)ccc2n1CC(=O)NC1CCCC1 | Not Active | 5.5 | – | – | –
22 | COc1ccc2c(c1)c(CCN1CCOCC1)c(C)n2CC(=O)NCc1ccc2c(c1)OCO2 | Not Active | 28.1 | – | – | –
23 | Cc1c(CC(=O)NCC2CC2)c2cc(Cl)ccc2n1CCN1CCOCC1 | Not Active | 0.594 | – | >1000 | –
24 | Cc1c(CCN2CCOCC2)c2cc(Cl)ccc2n1CC(=O)NC1CCCCC1 | Not Active | – | – | – | Not Active
25 | Cc1c(CC(=O)NC2CC2)c2cc(Cl)ccc2n1CCN1CCOCC1 | Not Active | 1.2 | – | – | –
26 | Cc1c(CCN2CCOCC2)c2cc(F)ccc2n1CC(=O)NC1CCCCC1 | Not Active | – | – | – | Not Active
27 | Cc1c(CC(=O)NCc2ccc3c(c2)OCO3)c2cc(F)ccc2n1CCN1CCOCC1 | Not Active | – | – | – | Not Active
28 | Cc1c(CC(=O)N2CCCCC2)c2cc(F)ccc2n1CCN1CCOCC1 | Not Active | – | – | – | Not Active

Row | SMILES | EC50 ([1]; cho) | EC50 ([2]; read-out: EC50) [µM] | EC50 ([1]; read-out: EC50) [µM] | Ratio EC50 [3] | EC50 ([2]; cho)
29 | Cc1c(CCN2CCOCC2)c2cc(Br)ccc2n1CC(=O)N1CCCCC1 | Not Active | – | – | – | Not Active
30 | COc1ccc2c(c1)c(CCN1CCOCC1)c(C)n2CC(=O)NC1CCCC1 | Not Active | 5.6 | – | – | –
31 | Cc1c(CC(=O)N2CCCC2)c2cc(F)ccc2n1CCN1CCOCC1 | Not Active | – | – | – | Not Active
32 | COc1ccc2c(c1)c(CCN1CCOCC1)c(C)n2CC(=O)NC1CCCCC1 | Not Active | 11.6 | – | – | –
33 | Cc1c(CC(=O)N2CCCCC2)c2cc(Cl)ccc2n1CCN1CCOCC1 | Not Active | – | – | – | Not Active
34 | Cc1c(CCN2CCOCC2)c2cc(Br)ccc2n1C(=O)N1CCCC1 | Not Active | – | – | – | Not Active
35 | Cc1c(CCN2CCOCC2)c2cc(F)ccc2n1CC(=O)NCC1CC1 | Not Active | 4.2 | – | – | –
36 | COc1ccc2c(c1)c(CC(=O)NC1CCCCC1)c(C)n2CCN1CCOCC1 | Not Active | > 100 | – | – | –
37 | Cc1c(CCN2CCOCC2)c2cc(F)ccc2n1C(=O)N1CCCC1 | Not Active | – | – | – | Not Active
38 | COc1ccc2c(c1)c(CC(=O)NC1CCCC1)c(C)n2CCN1CCOCC1 | Not Active | – | – | – | Not Active
39 | COc1ccc2c(c1)c(CCN1CCOCC1)c(C)n2CC(=O)N1CCCCC1 | Not Active | 41.9 | – | – | –
40 | Cc1c(CCN2CCOCC2)c2cc(Br)ccc2n1CC(=O)NCc1ccc2c(c1)OCO2 | Not Active | – | – | – | Not Active
41 | Cc1c(CC(=O)NC2CCCC2)c2cc(Cl)ccc2n1CCN1CCOCC1 | Not Active | 2.7 | – | – | –
42 | Cc1c(CCN2CCOCC2)c2cc(Cl)ccc2n1CC(=O)NC1CC1 | Not Active | 5.3 | – | – | –
43 | Cc1c(CCN2CCOCC2)c2cc(Cl)ccc2n1CC(=O)N1CCCCC1 | Not Active | – | – | – | Not Active
44 | Cc1c(CCN2CCOCC2)c2cc(Br)ccc2n1CC(=O)NC1CCCCC1 | Not Active | – | – | – | Not Active
45 | Cc1c(CCN2CCOCC2)c2cc(Cl)ccc2n1CC(=O)NCc1ccc2c(c1)OCO2 | Not Active | – | – | – | Not Active
46 | Cc1c(CC(=O)NC2CCCCC2)c2cc(F)ccc2n1CCN1CCOCC1 | Not Active | > 100 | – | – | –
47 | COc1ccc2c(c1)c(CCN1CCOCC1)c(C)n2C(=O)N1CCCC1 | Not Active | 26.4 | – | – | –
48 | Cc1c(CCN2CCOCC2)c2cc(F)ccc2n1CC(=O)N1CCCC1 | Not Active | – | – | – | Not Active
49 | Cc1c(CC(=O)NC2CCCC2)c2cc(F)ccc2n1CCN1CCOCC1 | Not Active | 0.476 | – | >1000 | –
50 | Cc1c(CC(=O)NC2CCCCC2)c2cc(Cl)ccc2n1CCN1CCOCC1 | Not Active | > 100 | – | – | –
51 | COc1ccc2c(c1)c(CC(=O)N1CCCCC1)c(C)n2CCN1CCOCC1 | Not Active | > 100 | – | – | –
52 | Cc1c(CCN2CCOCC2)c2cc(Cl)ccc2n1CC(=O)NCC1CC1 | Not Active | 14.3 | – | – | –
53 | Cc1c(CCN2CCOCC2)c2cc(F)ccc2n1CC(=O)NC1CC1 | Not Active | 3.9 | – | – | –
54 | COc1ccc2c(c1)c(CC(=O)N1CCCC1)c(C)n2CCN1CCOCC1 | Not Active | – | – | – | Not Active
55 | Cc1c(CCN2CCOCC2)c2cc(F)ccc2n1CC(=O)NCc1ccc2c(c1)OCO2 | Not Active | – | – | – | Not Active
